Experimental data: ChEMBL document CHEMBL3792374, “Discovery of a ring-opened derivative of 3-n-butylphthalide bearing NO/H2S-donating moieties as a potential anti-ischemic stroke agent” (Eur J Med Chem, 2016)
The source made the active and inactive calls. The rule behind the calls is not given here.

Legend:
[1] = Antiplatelet activity in rabbit platelet-rich plasma assessed as inhibition of ADP-induced platelet aggregation at 0.1 mM preincubated for 5 mins followed by addition of ADP measured within 5 mins by Borns turbidimetric method; assay type: functional; conditions: Oryctolagus cuniculus
Outline: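 Rabbit carotid blood was citrated (3.8%, 9:1). PRP was obtained at 500 g for 10 min and PPP at 3000 g for 10 min. PRP was preincubated in duplicate for 5 min at 37 °C with 0.1 mM compound, plus carboxy-PTIO or BSS where indicated. ADP was then added and maximal light transmission recorded within 5 min, within 3 h of blood collection. Inhibition % was calculated versus control. Mean ± SD of three independent experiments.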

Rattus norvegicus [2] = assay: Neuroprotective activity in Sprague-Dawley rat model of transient middle cerebral artery occlusion stroke model assessed as neurological deficit at 80 mg/kg administered via oral gavage for 7 days after ischemia onset measured 24 hrs after middle cerebral artery occlusion by Longa's method; assay type: functional, organism-based; conditions: in the assay text read “before ischemia onset” for “after ischemia onset”
Outline: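 Male SD rats (280–320 g) received daily gavage for 7 days, with 0.5% CMC-Na as vehicle. Two hours after the last dose they underwent 2 h MCAO with reperfusion under chloral hydrate anesthesia; core temperature was held at 37 °C. Neurological deficit was scored blinded by Longa's method 24 h after reperfusion, between 10 and 11 a.m. Kruskal–Wallis test followed by Mann–Whitney U test.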

Rattus norvegicus [3] = assay: Antioxidant activity in Sprague-Dawley rat brain tissue model of transient middle cerebral artery occlusion stroke model assessed as increase in superoxide dismutase levels per mg of protein at 80 mg/kg […] measured 24 hrs after reperfusion by nitroblue tetrazolium assay relative to control; assay type: functional
Rattus norvegicus [4] = assay: Antioxidant activity in Sprague-Dawley rat brain tissue model of transient middle cerebral artery occlusion stroke model assessed as increase in glutathione peroxidase levels per mg of protein at 80 mg/kg […] measured 24 hrs after reperfusion by DTNB assay relative to control; assay type: functional
[5] = Antiplatelet activity in rabbit platelet-rich plasma assessed as inhibition of ADP-induced platelet aggregation preincubated for 5 mins followed by addition of ADP measured within 5 mins by Borns turbidimetric method; assay type: functional; conditions: Oryctolagus cuniculus
Outline: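 Platelet-rich plasma from citrated rabbit carotid blood was preincubated in duplicate at 37 °C for 5 min with compound at 0.1, 0.2, 0.4, 0.8 or 1.6 mM. ADP-induced aggregation was then recorded turbidimetrically, as maximal light transmission within 5 min. Inhibition was calculated versus vehicle control, and IC50 values were derived. Mean ± SD, n = 6, ANOVA/Tukey.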

For `CCCCC1OC(=O)c2ccccc21` (stereo not drawn) [RAC-3-N-BUTYLPHTHALIDE], the inhibition at 100 µM [1] was 12.9%, the Activity (Rattus norvegicus [2]) was “inactive” and the Activity (Rattus norvegicus [3]) was 24.36%. It also gave an Activity (Rattus norvegicus [4]) of 63.55% and an IC50 [5] of 740 µM.
